Sampled rows, rich in hits. Any-hit rate of the full collection: about 2.4%.
UBC9 SUMO inh = inhibitors of human SUMOylation (UBC9); P63279; HTRF SUMOylation assay, SAE1/SAE2 + UBC9, in vitro; inhibition, % at 35 µM; 0.36% of 290,000 active; AID 2006; in the data active means inhibition above about 50%, passing the limit was not always enough; inconclusive means no clear call, values can overlap the other calls
Target sequence (P63279 whole entry, looked up): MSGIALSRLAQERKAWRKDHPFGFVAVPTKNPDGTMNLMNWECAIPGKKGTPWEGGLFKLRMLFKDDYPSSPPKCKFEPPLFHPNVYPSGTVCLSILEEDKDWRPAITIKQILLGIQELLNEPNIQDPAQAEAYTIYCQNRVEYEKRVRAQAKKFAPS
A3G deaminase = APOBEC3G (human) deaminase inhibition. Q9HC16. recombinant A3G, ssDNA deamination FAM/TAMRA fluorescence. inhibition, % at 20 µM. 0.28% of 330,000 active. AID 493012;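 active means inhibition of at least 40% at 20 µM, with no more than 30% in the related APOBEC3A deaminase screen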
APOBEC3A inh = inhibitors of human APOBEC3A DNA deaminase. P31941. recombinant A3A, FAM/TAMRA ssDNA deamination fluorescence. inhibition, % at 20 µM. 0.41% of 330,000 active. AID 493011;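 active means at least 40% inhibition at 20 µM here, with at most 30% in a related deaminase screen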
Target sequence (P31941 whole entry, looked up): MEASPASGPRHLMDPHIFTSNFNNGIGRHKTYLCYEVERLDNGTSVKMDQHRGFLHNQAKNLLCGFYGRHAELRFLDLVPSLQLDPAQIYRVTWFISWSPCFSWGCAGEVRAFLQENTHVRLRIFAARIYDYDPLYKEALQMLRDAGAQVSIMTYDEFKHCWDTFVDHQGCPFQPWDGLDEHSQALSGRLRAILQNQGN
HKDC1 inh = HKDC1 (human) hexokinase inhibition. recombinant HKDC1, G6PDH/diaphorase resazurin coupled fluorescence. inhibition, % at 20 µM. 0.16% of 340,000 active. AID 493160;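 active means inhibition above about 35% when tested at 20 µM, limit read from the data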
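Incubation: 90 min at room temperature in dark / Material: recombinant HKDC1 (HK5) hexokinase enzyme, produced in-house / Quantity: enzyme 5 µg/mL final / Compound: one dose of 20 µM, 1% DMSO / Reagent: glucose and ATP substrates / Buffer or medium: Tris pH 8.0 buffer with MgCl2, Tween-20, BSA, BME / Technique: resorufin fluorescence at 613 nm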
PfM18AAP inh = PfM18AAP enzyme inhibition. recombinant PfM18AAP, H-Glu-NHMec fluorogenic cleavage. inhibition, % at 7.35 µM. 1.2% of 290,000 active;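 active means inhibition above the campaign mean inhibition over all tested compounds plus 3 SD, cut at about 28% in these data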
PfGluPho inh = PfG6PD (Plasmodium falciparum) enzyme inhibition; PfGluPho enzyme, NADPH resazurin-diaphorase fluorescence; inhibition, % at 20 µM; 0.78% of 350,000 active;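 active means inhibition reaching at least a set limit at 20 µM in the primary screen, cut at about 59% in these data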
PfG6PD confirm = confirmation of Plasmodium falciparum G6PD inhibitors; shares compounds with PfGluPho inh; recombinant PfGluPho, NADPH-diaphorase-resazurin fluorescence; inhibition, % at 20 µM; 34% of 2,400 active; AID 504753;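 active means inhibition of at least 50% at 20 µM in any single replicate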
Diaph ctr 10uM = inhibits diaphorase or oxidizes, flagging false PfG6PD hits; shares compounds with PfGluPho inh; diaphorase-coupled resazurin reduction, fluorescence, NADPH 10 uM; inhibition, % at 20 µM; 39% of 820 active; AID 504862;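 active means average inhibition reaching 50% or more with the compound at 20 µM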;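 further: resorufin red fluorescence formed as diaphorase reduces resazurin using NADPH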
Diaph ctr 30uM = diaphorase inhibition or oxidation at 30 uM NADPH | inhibition, % at 20 µM | Diaphorase/resazurin coupled assay, resorufin fluorescence | 29% of 820 active | shares compounds with PfGluPho inh;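 active means inhibition averaging 50% or more, tested at 20 µM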
Numbers stand for hits; . = inactive; ? = inconclusive; / = no result shown.

SMILES | UBC9 SUMO inh | A3G deaminase | APOBEC3A inh | HKDC1 inh | PfM18AAP inh | PfGluPho inh | PfG6PD confirm | others
COc1ccc(NC(=S)N(Cc2cccnc2)Cc2ccco2)cc1 | . | . | . | . | . | . | /
COC(=O)c1cc(OC)c(OC)cc1NC(=O)CC1CCCCC1 | . | . | . | . | . | . | /
CN1CCN(c2ccc(Cl)cc2NC(=O)C2COc3ccccc3O2)CC1 (stereo unspecified) | . | . | . | . | . | . | /
COc1ccc(OC)c(C(=O)c2coc3cc(Br)c(O)c(Br)c23)c1 | / | . | . | . | / | . | /
Cc1ccc(/C=C/C(=O)N2CC(C)CC(C)C2)o1 (stereo unspecified) | . | . | . | . | . | 72 | .
CC1(C)Cc2c(c(-c3ccco3)nc3sc4c(NCCCO)ncnc4c23)CO1 | . | . | . | . | . | 60 | .
O=C(O)C1Nc2c(Cl)cc(Cl)cc2C2C=CCC12 (stereo unspecified) | . | / | / | . | . | . | /
Cc1ccc(/C=C/C(=O)NCc2cccs2)c(C)c1 | . | . | . | . | . | 88 | .
COc1ccc(NC(=O)COC(=O)c2ccc3c(c2)OCO3)c(OC)c1 | / | . | . | . | / | . | /
CCOc1cc(NC(=O)Nc2ccc(F)cc2)c(OCC)cc1NC(=O)CC | . | . | . | . | . | . | /
COc1cccc(C(=O)Nc2nnc(C(C)C)s2)c1 | . | . | . | . | . | 90.7 | 55.8 | Diaph ctr 10uM=58.7;Diaph ctr 30uM=.
COc1ccc(-c2csc(N(CCCN(C)C)C(=O)c3ccccc3C)n2)cc1 | . | . | . | . | . | . | /
CC(=O)N1CCc2cc(S(=O)(=O)NC(Cc3ccccc3)C(=O)NCCN3CCCCC3C)ccc21 (stereo unspecified) | . | . | . | . | . | . | /
Cc1ccc(/C=C/C(=O)N2CCN(S(=O)(=O)/C=C/c3ccccc3)CC2)o1 | . | . | . | . | . | 63 | .
COc1cc(CNc2ccc3[nH]c(=O)[nH]c3c2)ccc1OCc1ccc(F)cc1 | . | . | . | . | . | 65.7 | .
CCOc1ccccc1/C=N/NC(=O)Cc1csc(Nc2cccc(C(F)(F)F)c2)n1 | . | . | . | . | . | 69 | .
CC1CCCC(NC(=O)C2CCN(S(=O)(=O)N3CCCCC3)CC2)C1C (stereo unspecified) | . | . | . | . | . | . | /
O=C1CC(c2ccccc2)CC(O)=C1C=Nc1ccc(O)cc1 (stereo unspecified) | . | . | . | . | . | . | /
CCN1CCN(CCC(=O)Nc2ccc(Br)cc2)CC1 | . | . | . | . | . | . | /
O=C(CNc1cccc2ccccc12)N/N=C/c1ccccn1 | . | . | . | . | . | 59.6 | .
CCn1c2ccccc2nc2cc3c(cc21)c(Cl)c(=O)c1ccccc13 | / | / | / | / | / | 93.8 | .
Oc1cc(-n2cccn2)c(O)cc1-n1cccn1 | . | / | / | . | 84.8 | 102.1 | 86.5 | Diaph ctr 10uM=.;Diaph ctr 30uM=.
COc1ccc(-c2cc(C(=O)N3CCN(c4ccccc4)CC3)no2)cc1OC | . | . | . | . | . | . | /
O=C(COc1ccc(S(=O)(=O)N2CCOCC2)cc1)N1CCc2ccccc2C1 | . | . | . | . | . | . | /
NS(=O)(=O)c1cccnc1Nc1cccc(Cl)c1Cl | . | . | . | . | . | 61.6 | .
SMILES | UBC9 SUMO inh | A3G deaminase | APOBEC3A inh | HKDC1 inh | PfM18AAP inh | PfGluPho inh | PfG6PD confirm | others
CCN(CC)c1ccc(C(=C2C=CC(=[N+](CC)CC)C=C2)c2ccccc2)cc1 | / | / | / | . | / | 100 | 68 | Diaph ctr 10uM=.;Diaph ctr 30uM=.
Cc1ccc(N(CC(=O)N/N=C/c2cccs2)S(C)(=O)=O)cc1Cl | . | . | . | . | . | 105.9 | 74.9 | Diaph ctr 10uM=70.0;Diaph ctr 30uM=65.3
CCCCOc1ccc(C(=O)Nc2ccc(C)cc2[N+](=O)[O-])cc1 | . | . | . | . | . | . | /
COc1ccc(S(=O)(=O)N(C)C)cc1NC(=O)c1ccc2c(c1)OCCO2 | / | . | . | . | / | . | /
NC(=S)N/N=C/c1ccc(-c2ccccc2)o1 | . | . | . | . | . | . | /
O=C(CN1CCN(c2ccc(O)cc2)CC1)Nc1ccc(S(=O)(=O)N2CCCC2)cc1 | / | . | . | . | / | 60 | .
CCn1c(C)csc1=NC(=O)c1ccccc1 | . | . | . | . | . | . | /
c1ccc(NC2=Nc3cccc4cccc2c34)cc1 | . | . | . | . | . | . | /
COc1cccc(C2CC(=O)N3CN(c4cccc(Cl)c4C)CSC3=C2C#N)c1OC (stereo unspecified) | . | . | . | . | . | 85.7 | .
N=c1n(CCN2CCCCC2)c2ccccc2n1CC(=O)c1ccc(Cl)c(Cl)c1 | . | . | . | . | . | 93 | .
COc1cc(CNc2ccc3[nH]c(=O)[nH]c3c2)ccc1OCc1ccc(Cl)cc1 | . | . | . | . | . | 63.4 | .
C/C(Cn1nnc([N+](=O)[O-])n1)=N\NC(=O)c1cccc(Cl)c1 | . | . | . | . | . | 67.9 | 58.7 | Diaph ctr 10uM=.;Diaph ctr 30uM=.
COc1cc(/C=C/c2ccc3cccc(O)c3n2)cc(Cl)c1OC | . | . | . | . | . | 73 | .
COc1ccccc1NC(=O)CCc1nc2ccccc2s1 | . | . | . | . | . | . | /
CCCCn1c(SCC(=O)c2ccc3c(c2)NC(=O)CO3)nc2cc(S(N)(=O)=O)ccc21 | . | . | . | . | . | 60.6 | .
O=C(O)c1cccc(Nc2ncnc3c2cnn3-c2ccccc2)c1 | . | . | . | . | . | . | /
COc1ccc(C)cc1Nc1nc(-c2c[nH]c3ccccc23)cs1 | . | . | . | . | . | 60 | .
Cc1nc(C(=O)NNC(=O)Nc2ccccc2)cs1 | . | . | . | . | . | . | /
CSc1ccccc1C(=O)N1CCN(c2cccc(Cl)c2)CC1 | . | . | . | . | . | . | /
O=C(Nc1ccc2nc(-c3ccc(Br)o3)[nH]c2c1)c1cccs1 | . | . | . | . | . | 86 | .
O=C(O)c1cccc(N2C(=O)C=CC2=O)c1 | / | / | / | / | / | 76 | 76 | Diaph ctr 10uM=.;Diaph ctr 30uM=.
O=C1C(c2ccccc2)=[N+]([O-])c2ccccc21 | / | . | . | . | / | 61.0 | .
CCc1ccccc1N1CSC2=C(C#N)C(c3cc(OC)c(OC)cc3OC)CC(=O)N2C1 (stereo unspecified) | . | 46.1 | . | . | 37.3 | 67.5 | .
O=S(c1ccsc1)c1ccsc1 | . | . | . | . | . | . | /
C=C(C)COc1ccc(-c2ncnc(C(F)(F)F)c2-c2ccc(OC)cc2)c(O)c1 | . | . | . | . | . | 70.5 | .
